Measurements published in ChEMBL document CHEMBL1149395, “Beta-substituted cyclohexanecarboxamide: a nonpeptidic framework for the design of potent inhibitors of cathepsin K” (J Med Chem, 2006).

What was measured:
[1] = target: T1, Cathepsin K (Homo sapiens, UniProt P43235); assay: Inhibitory activity against human Cathepsin K
T1 sequence (P43235 whole entry): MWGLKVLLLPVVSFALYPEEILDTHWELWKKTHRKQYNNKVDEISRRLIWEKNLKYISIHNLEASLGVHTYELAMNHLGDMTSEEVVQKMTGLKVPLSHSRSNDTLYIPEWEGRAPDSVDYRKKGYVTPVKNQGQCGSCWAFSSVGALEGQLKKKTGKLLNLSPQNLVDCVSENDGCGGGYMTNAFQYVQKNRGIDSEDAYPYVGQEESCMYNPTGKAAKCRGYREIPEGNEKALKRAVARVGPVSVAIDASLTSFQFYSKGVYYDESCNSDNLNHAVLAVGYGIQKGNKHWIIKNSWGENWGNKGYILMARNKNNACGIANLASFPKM

[2] = target: Cathepsin K (Homo sapiens, UniProt P43235); assay: Inhibitory activity against humanized rabbit Cathepsin K
[3] = target: Cathepsin (L and K) (Homo sapiens) (UniProt P43235+P07711); assay: Selectivity for Cathepsin L over Cathepsin K; format: protein assay
[4] = target: Cathepsin (S and K) (Homo sapiens) (UniProt P25774+P43235); assay: Selectivity for Cathepsin S over Cathepsin K; format: protein assay
[5] = target: Cathepsin (B and K) (Homo sapiens) (UniProt P43235+P07858); assay: Selectivity for Cathepsin B over Cathepsin K; format: protein assay
[6] = Half life in squirrel monkey at 1 mL/kg, po; format: ADME, organism-based, Saimiri sciureus; details: in vivo
Method in brief: (§1)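 Single compounds given orally as suspensions in 1% methocel to animals fasted overnight, dosed in the morning. Oral dosing volumes were 10 mL/kg for rats, 5 mL/kg for dogs and 1 mL/kg for monkeys. Intravenous comparison dosing went via the jugular vein in PEG-200/H₂O (3:2) at 1 mL/kg. Plasma was sampled at regular intervals, precipitated with 1.5 volumes of acetonitrile, centrifuged and analysed by LC-MS.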

[7] = Plasma clearance in rat at 10 mL/kg, po; format: ADME, organism-based; details: Sprague-Dawley; method in brief: as §1
[8] = Oral bioavailability in rats at 10 mL/kg, po; format: ADME, organism-based; details: Sprague-Dawley, rat, in vivo; method in brief: as §1
[9] = target: T2, Cathepsin K (Oryctolagus cuniculus, UniProt P43236); assay: Inhibitory activity against rabbit Cathepsin K
T2 sequence (P43236 whole entry): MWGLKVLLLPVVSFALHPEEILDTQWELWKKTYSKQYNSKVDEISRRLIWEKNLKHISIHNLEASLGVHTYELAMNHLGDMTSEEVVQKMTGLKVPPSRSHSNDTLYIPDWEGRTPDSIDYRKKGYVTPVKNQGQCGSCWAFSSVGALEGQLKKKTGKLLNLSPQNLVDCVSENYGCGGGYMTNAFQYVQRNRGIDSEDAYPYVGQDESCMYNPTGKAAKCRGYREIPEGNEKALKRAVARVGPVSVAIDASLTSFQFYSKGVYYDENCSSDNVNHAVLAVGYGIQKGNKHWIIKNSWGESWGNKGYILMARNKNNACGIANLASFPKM

[10] = Half life in rat at 10 mL/kg, po; format: ADME, organism-based; details: Sprague-Dawley, in vivo; method in brief: as §1
[11] = Plasma clearance in squirrel monkey at 1 mL/kg, po; format: ADME, organism-based, Saimiri sciureus; method in brief: as §1
[12] = Oral bioavailability in squirrel monkey at 1 mL/kg, po; format: ADME, organism-based, Saimiri sciureus; details: in vivo; method in brief: as §1
[13] = Half life in rat at 1 mL/kg, iv; details: Sprague-Dawley, in vivo
[14] = Plasma clearance in rat at 1 mL/kg, iv; details: Sprague-Dawley
[15] = organism: Oryctolagus cuniculus; assay: Effect on degradation of collagen in bovine bone by rabbit osteoclast; format: functional
[16] = Oral bioavailability in dogs at 5 mL/kg, po; format: ADME, organism-based, Canis lupus familiaris; details: dog, in vivo; method in brief: as §1
[17] = Plasma clearance in dog at 5 mL/kg, po; format: ADME, organism-based, Canis lupus familiaris; method in brief: as §1
[18] = Half life in dog at 5 mL/kg, po; format: ADME, organism-based, Canis lupus familiaris; details: in vivo; method in brief: as §1

Compound | IC50 [2] [nM] | Selectivity ratio [3] | Selectivity ratio [4] | Selectivity ratio [5] | other results
N#CCNC(=O)[C@@H]1CCCC[C@@H]1SCc1ccccc1 (racemic) |  |  |  |  | IC50 [1]: 280 nM
CSc1ccc(SC[C@@H]2CCCC[C@H]2C(=O)NCC#N)cc1 (racemic) | 4.2 | 2200 | 3200 | > 24000 | 
N#CCNC(=O)[C@@H]1CCCC[C@H]1CSc1cc(Cl)c(Cl)cc1Cl (racemic) | 460 |  |  |  | 
CSc1ccc(-c2ccccc2C2CCC(F)CC2C(=O)NCC#N)cc1 (racemic; form 1) [listing 1 of 2 here] | 4.2 |  |  |  | half-life [6]: 0.8 h; CL/F [7]: 25 mL/min/kg; bioavailability [8]: 88%; IC50 [9]: 3.7 nM; half-life [10]: 1.5 h; CL/F [11]: 21 mL/min/kg; bioavailability [12]: 28%
N#CCNC(=O)[C@@H]1CCCC[C@H]1CSc1cccc(Cl)c1 (mixture of isomers) | 200 |  |  |  | 
CSc1ccc(-c2ccccc2[C@@H]2CCCC[C@H]2C(=O)NCC#N)cc1 (racemic) | 2.6 | 2800 | > 3800 | > 3800 | half-life [13]: 0.733 h; clearance [14]: 35 mL/min/kg
N#CCNC(=O)[C@@H]1CCCC[C@H]1CSc1ccc(I)cc1 (relative stereo) | 17 | 52 | > 5800 | > 5800 | 
N#CCNC(=O)C1CC(F)(F)CCC1c1ccccc1-c1ccc(F)cc1 (racemic) | 36 |  |  |  | CL/F [7]: 37 mL/min/kg; bioavailability [8]: 26%; IC50 [9]: 9.2 nM; half-life [10]: 4.5 h
CSc1ccc(-c2ccccc2C2CCC(F)CC2C(=O)NCC#N)cc1 (racemic; form 2) [listing 1 of 2 here] |  | 2000 | 180 | > 2700 | 
N#CCNC(=O)[C@@H]1CCCC[C@H]1CSc1cccc(O)c1 | 330 |  |  |  | 
CSc1ccc(-c2ccccc2[C@@H]2CCC(F)(F)C[C@H]2C(=O)NCC#N)cc1 | 0.28 | 780 | 940 | > 36000 | IC50 [15]: 16 nM; bioavailability [16]: 55%; CL/F [17]: 3.6 mL/min/kg; half-life [6]: 8.8 h; half-life [18]: 15 h; CL/F [7]: 8.7 mL/min/kg; bioavailability [8]: 39%; IC50 [9]: 0.32 nM; half-life [10]: 3.5 h; CL/F [11]: 17 mL/min/kg; bioavailability [12]: 78%
N#CCNC(=O)[C@@H]1CCCC[C@H]1CSc1cc(Cl)ccc1Cl (racemic) | 150 |  |  |  | 
N#CCNC(=O)C1=CCCCC1 |  |  |  |  | IC50 [1]: 3400 nM
CSc1ccc(-c2ccccc2C2CCC(F)(F)CC2C(=O)NCC#N)cc1 (racemic) | 0.46 | 880 | 1100 | > 120000 | CL/F [7]: 15 mL/min/kg; bioavailability [8]: 53%; IC50 [9]: 0.5 nM; half-life [10]: 3.5 h
N#CCNC(=O)[C@@H]1CCCC[C@H]1c1ccccc1-c1ccc(F)cc1 (racemic) |  |  |  |  | half-life [13]: 0.75 h; clearance [14]: 50 mL/min/kg
N#CCNC(=O)[C@@H]1CCCC[C@H]1CSc1nc2ccccc2o1 (racemic) | 480 |  |  |  | 
N#CCNC(=O)[C@@H]1CCCC[C@H]1CSc1cccc(F)c1 (racemic) | 350 |  |  |  | 
N#CCNC(=O)[C@@H]1CCCC[C@H]1CSc1nc2ccccc2s1 (racemic) | 200 |  |  |  | 
N#CCNC(=O)[C@@H]1CCCC[C@H]1CSc1ccc(O)cc1 (racemic) | 21 | 1700 | 110 | 880 | 
CSc1ccc(S(=O)(=O)C[C@@H]2CCCC[C@H]2C(=O)NCC#N)cc1 (mixture of isomers) | 5 | 740 | 1800 | 2000 | half-life [13]: 0.0833 h; clearance [14]: 38 mL/min/kg
N#CCNC(=O)[C@@H]1CCCC[C@H]1CSc1ccc(Cl)cc1 (racemic) | 30 | 120 | 330 | > 3400 | 
N#CCNC(=O)[C@@H]1CCCC[C@H]1CSc1nccs1 (racemic) | 490 |  |  |  | 

Compound | IC50 [2] [nM] | Selectivity ratio [3] | Selectivity ratio [4] | Selectivity ratio [5] | other results
N#CCNC(=O)[C@@H]1CCCC[C@H]1CSc1cccc(N)c1 (racemic) | 700 |  |  |  | 
N#CCNC(=O)[C@@H]1CCCC[C@H]1CSc1cc(Cl)cc(Cl)c1 (racemic) | 280 |  |  |  | 
N#CCNC(=O)[C@@H]1CCCC[C@H]1SCc1ccccc1 (racemic) |  |  |  |  | IC50 [1]: 52 nM
CSc1ccc(-c2ccccc2C2CCC(F)CC2C(=O)NCC#N)cc1 (racemic; form 1) [listing 2 of 2 here] |  | 1600 | 1500 | > 2400 | 
COc1cccc(SC[C@@H]2CCCC[C@H]2C(=O)NCC#N)c1 (racemic) | 370 |  |  |  | 
N#CCNC(=O)[C@@H]1CCCC[C@H]1CSc1ccc(F)cc1 (mixture of isomers) | 30 | 120 | 35 | 145 | 
N#CCNC(=O)[C@@H]1CCCC[C@H]1CSc1ccc(Cl)cc1Cl (mixture of isomers) | 110 |  |  |  | 
N#CCNC(=O)[C@@H]1CCCC[C@H]1CSc1ccc(N)cc1 (mixture of isomers) | 100 | 350 | 120 | > 990 | 
COc1ccc(SC[C@@H]2CCCC[C@H]2C(=O)NCC#N)cc1 (racemic) | 28 | 810 | 960 | > 3500 | 
N#CCNC(=O)[C@@H]1CCCC[C@H]1CSc1ccccc1 (racemic) | 172 | 150 | 28 | 31 | IC50 [1]: 140 nM
Cc1ccc(SC[C@@H]2CCCC[C@H]2C(=O)NCC#N)cc1 (racemic) | 100 | 110 | 180 | 380 | 
N#CCNC(=O)[C@@H]1CCCC[C@H]1CSc1ccc(Br)cc1 (racemic) | 33 | 71 | > 3100 | > 3100 | 
N#CCNC(=O)[C@@H]1CCCC[C@H]1CSc1cccc(Br)c1 (mixture of isomers) | 150 |  |  |  | 
N#CCNC(=O)[C@@H]1CCCC[C@H]1CSc1nnc(-c2ccncc2)o1 (relative stereo) | 950 |  |  |  | 
N#CCNC(=O)[C@@H]1CCCC[C@H]1CSc1ncc[nH]1 (relative stereo) | 410 |  |  |  | 
N#CCNC(=O)[C@@H]1CCCC[C@H]1CS(=O)(=O)c1ccc(OC(F)(F)F)cc1 (racemic) |  |  |  |  | half-life [13]: 0.333 h; clearance [14]: 42 mL/min/kg
N#CCNC(=O)[C@@H]1CCCC[C@H]1CSc1ncccn1 (racemic) | 990 |  |  |  | 
N#CCNC(=O)C1(NC(=O)c2ccccc2)CCCCC1 |  |  |  |  | IC50 [1]: 78 nM
CSc1ccc(-c2ccccc2[C@H]2CCC(F)(F)C[C@@H]2C(=O)NCC#N)cc1 | 7.1 |  |  |  | IC50 [9]: 9.2 nM
CSc1ccc(-c2ccccc2C2CCC(F)CC2C(=O)NCC#N)cc1 (racemic; form 2) [listing 2 of 2 here] | 3.7 |  |  |  | IC50 [9]: 12 nM
CSc1ccc(-c2ccccc2C2CCC(Cl)(Cl)CC2C(=O)NCC#N)cc1 (racemic) | 0.58 | 450 | 52 | > 17000 | CL/F [7]: 51 mL/min/kg; bioavailability [8]: 75%; IC50 [9]: 0.59 nM; half-life [10]: 3.1 h
